Assay results taken from paper PMC6679956 (Journal of medicinal chemistry, 2019).

Assays:
[1] = Peptide helicity by CD spectroscopy; assay type: physicochemical
Procedure, shortened: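 Test peptides at 100 μM in 5 mM sodium phosphate, pH 7.4, equilibrated at 10, 15, 20, 25 and 30 °C. Spectra recorded from 180 to 260 nm: 0.1 nm step, 50 nm/s, five accumulations, 1 s response, 5 nm bandwidth, 0.1 cm path. α-Helical content calculated from previously reported equations. Triplicate analyses per peptide.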

m^7GDP-bound eIF4E = m^7GDP-bound eIF4E (Homo sapiens, UniProt P06730); assay: SPR binding kinetics of peptides to immobilized eIF4E
[2] = SPR, 25 °C, 1.0 M versus 225 mM salt

m^7GDP-bound eIF4E, sequence (P06730 whole entry): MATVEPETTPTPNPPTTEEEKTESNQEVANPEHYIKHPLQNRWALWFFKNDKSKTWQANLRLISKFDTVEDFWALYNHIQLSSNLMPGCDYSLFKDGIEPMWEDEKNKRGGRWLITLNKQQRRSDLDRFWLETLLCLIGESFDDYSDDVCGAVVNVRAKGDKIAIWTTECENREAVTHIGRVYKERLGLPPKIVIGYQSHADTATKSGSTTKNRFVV

CC[C@H](C)[C@H](NC(=O)[C@H](CCCNC(=N)N)NC(=O)[C@@H](NC(=O)CNC(C)=O)[C@@H](C)O)C(=O)N[C@H](C(=O)N[C@@H](Cc1ccc(O)cc1)C(=O)N[C@@H](CC(=O)O)C(=O)N[C@@H](CCCNC(=N)N)C(=O)N[C@@H](CCCCN)C(=O)N[C@@H](Cc1ccccc1)C(=O)N[C@@H](CC(C)C)C(=O)N[C@@H](CCSC)C(=O)N[C@@H](CCC(=O)O)C(=O)N[C@@H](CS)C(=O)N[C@@H](CCCNC(=N)N)C(=O)N[C@@H](CC(N)=O)C(N)=O)[C@@H](C)CC [4E-BP1]
helicity over the temperatures tested ([1]; 100 μM, 10 to 30 °C): 15–19% | helicity in the presence of TFE ([1]; 5 mM sodium phosphate buffer pH 7.4, 25 °C, 100 μM peptide, with 2,2,2-trifluoroethanol): 37%

CC(=O)N[C@@H](CCCCN)C(=O)N[C@@H](CCCCN)C(=O)N[C@@H](CCCNC(=N)N)C(=O)N[C@@H](Cc1ccc(O)cc1)C(=O)N[C@@H](CC(=O)O)C(=O)N[C@@H](CCCNC(=N)N)C(=O)N[C@@H](CCC(=O)O)C(=O)N[C@@H](Cc1ccccc1)C(=O)N[C@@H](CC(C)C)C(=O)N[C@@H](CC(C)C)C(=O)NCC(=O)N[C@@H](Cc1ccccc1)C(=O)N[C@@H](CCC(N)=O)C(=O)N[C@@H](Cc1ccccc1)C(N)=O [eIF4G]
kd with increasing salt concentration (m^7GDP-bound eIF4E; SPR, 25 °C, running buffer salt 225 to 1000 mM): 0.046 to 0.27 s⁻¹ | kinetic advantage (ka) of eIF4G peptide over both 4E-BP1 peptides (m^7GDP-bound eIF4E; SPR, at most temperatures, particularly the higher ones): ~ 2 fold

Ac-KKRYSREQLLGL-NH2 [Linear sTIP-04]
fold decrease in Kd with increasing salt concentration (m^7GDP-bound eIF4E; [2]): 4 fold | fold decrease in kd with increasing salt concentration (m^7GDP-bound eIF4E; [2]): 48 fold | kon (m^7GDP-bound eIF4E; pH 7.5, read-out: association rate ka): 2e+06 ± 100000 M⁻¹ s⁻¹ | koff (m^7GDP-bound eIF4E; pH 7.5, read-out: dissociation rate kd): 0.123 ± 0.014 s⁻¹
